The entries come from a sample that favours hits as a whole.
697 NFkB inh – lowers PMA/ionomycin-induced NF-kB signal in 697 B cells | 697 B-cell NF-kB luciferase reporter, 16 h | inhibition, % at 4 µM | actives 0.33% (n = 330,000) | AID 435022; in the data active means inhibition above about 35%
UPR XBP1 act – adaptive UPR (XBP1) activation. CHO-XBP1 luciferase reporter, IRE1-XBP1 UPR activation, luminescence; percent of tunicamycin response, DMSO as zero. activation, % at 20 µM. actives 0.33% (n = 330,000);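 active means versus positive control, 20 µM dose yields 30% or more activation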;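 further: 100% = tunicamycin at 10 µg/mL and 0% = DMSO only wells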
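Signal: luciferase luminescence; Assay system: CHO-XBP1 luciferase reporter cells; Amount: one thousand reporter cells per well; Dosing: 20 µM single concentration, DMSO 1%; Benchmarks: high control tunicamycin 10 µg/mL final, low control DMSO vehicle only; Schedule: 6 h compound exposure at 37 °C, 5% CO2; Evaluation: percent activation relative to tunicamycin reference.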
Jurkat NFkB inh – lowers PMA/ionomycin-induced NF-kB signal in Jurkat cells; PMA/ionomycin-induced NF-kB luciferase reporter, luminescence; inhibition, % at 4 µM; actives 0.53% (n = 330,000); AID 435003; in the data active means inhibition above about 50%
CHOP UPR activ – activators of apoptotic arm of unfolded protein response (CHOP); CHO-CHOP luciferase reporter, UPR activation, luminescence; percent of tunicamycin response over DMSO baseline; activation, % at 10 µM; actives 0.34% (n = 330,000);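 active means at 10 µM dose, activation of 40% or more, normalized to positive control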;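 further: 100% = tunicamycin at 10 µg/mL and 0% = DMSO alone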
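Test system: CHO CHOP reporter cells. Input: 500 CHO-CHOP cells per well. Medium: F12 with 10% FBS. Technique: luciferase luminescence. Measure: percent activation relative to tunicamycin control. Dosing: 10 µM compound, 0.5% DMSO. Timing: 16-18 h cell attachment, then 6 h compound exposure, 37 °C.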
CHOP inh – inhibitors of CHOP induction in ER stress response | CHO-K1 CHOP-promoter luciferase, tunicamycin-induced, 15-18 h | inhibition, % at 10 µM | actives 3.8% (n = 220,000);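 active means compounds that reduced the stress-induced luciferase reporter signal by more than about 70% of percent inhibition, limit read from the data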;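 further: 0% = tunicamycin plus vehicle and 100% = wells without tunicamycin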
CHOP UPR conf – apoptotic UPR (CHOP) activation, confirmed. actives 64% (n = 1,000). CHO-CHOP cells, CHOP-luciferase reporter luminescence; percent of tunicamycin response, DMSO as zero. shares compounds with CHOP UPR activ. activation, % at 10 µM; in the data active means activation above about 33%;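 further: 0% = DMSO wells and 100% = tunicamycin 10 µg/mL wells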
Active calls of the source: *.

CCSC1=N/C(=C\C=C2/Oc3ccccc3N2CC)C(=O)S1 was read as 697 NFkB inh 3.2, UPR XBP1 act -3.9, Jurkat NFkB inh -12.0, CHOP UPR activ 1.8 and CHOP inh 7.8.
COc1ccc(OC)c2sc(N(CCN(C)C)C(=O)/C=C/c3cccs3)nc12 was read as 697 NFkB inh -29.4, UPR XBP1 act 6.6, Jurkat NFkB inh 8.8, CHOP UPR activ 67.2* and CHOP UPR conf 11.2.
`CC1Cc2cc(/C=C3/SC(=S)NC3=O)ccc2O1` (centres undefined) gave 697 NFkB inh -70.0, UPR XBP1 act 2.6, Jurkat NFkB inh -2.5, CHOP UPR activ 5.7 and CHOP inh -33.3.
`NC(=O)c1cccc(NC(=O)CCCCC(=O)Nc2cccc(C(N)=O)c2)c1` gave 697 NFkB inh 12.7, UPR XBP1 act -0.1, Jurkat NFkB inh -10.9, CHOP UPR activ 41.0* and CHOP UPR conf 1.4.
O=C(CCS(=O)(=O)c1ccccc1)N(CCCN1CCOCC1)c1nc2ccc(F)cc2s1 was read as 697 NFkB inh -27.1, UPR XBP1 act -7.3, Jurkat NFkB inh -68.1, CHOP UPR activ 56.5* and CHOP UPR conf 21.1.
CCCCC(=O)Nc1ccc2c(c1)nc(CN1CCN(C(=O)OCC)CC1)n2C was read as 697 NFkB inh -12.4, UPR XBP1 act -7.4, Jurkat NFkB inh -41.5 and CHOP UPR activ 0.0.
O=C(/C=C/c1ccccc1)NC(NC(=S)Nc1ccc(C(=O)O)cc1)C(Cl)(Cl)Cl (centres undefined) was read as 697 NFkB inh -3.5, UPR XBP1 act -0.1, Jurkat NFkB inh 5.2, CHOP UPR activ 2.8 and CHOP inh 42.7.
For COc1ccc(/C=C\c2nc(=O)c3ccccc3o2)cc1 the results were 697 NFkB inh 9.1, UPR XBP1 act 6.6, Jurkat NFkB inh -22.0, CHOP UPR activ 57.1*, CHOP inh -29.7 and CHOP UPR conf 120.6*.
For Cn1c(SCC(=O)NCC2CCCO2)ncc(C(=O)Nc2ccc(F)cc2)c1=O (centres undefined) the results were 697 NFkB inh 12.7, UPR XBP1 act -4.5, Jurkat NFkB inh -3.7 and CHOP UPR activ 20.6.
`Cc1ccc2c(c1)S/C(=C/c1ccc[n+](C)c1)N2CCO` gave 697 NFkB inh -8.8, UPR XBP1 act 0.8, Jurkat NFkB inh 17.7, CHOP UPR activ 1.0 and CHOP inh -27.5.
For Cc1cc(N2CCC(C)CC2)nc(-n2nc(C)cc2C)n1 the results were 697 NFkB inh 5.2, UPR XBP1 act 3.0, Jurkat NFkB inh 3.8, CHOP UPR activ 86.5*, CHOP inh -181.5 and CHOP UPR conf 13.8.
`O=C(Nc1cccc(S(=O)(=O)N2CCCCC2)c1)c1ccc([N+](=O)[O-])o1` gave 697 NFkB inh 21.0, UPR XBP1 act 2.3, Jurkat NFkB inh 15.3, CHOP UPR activ 54.9*, CHOP inh -151.1 and CHOP UPR conf 38.5*.
`CC(=O)c1cccc(NC(=O)CSc2ncc(C(=O)Nc3ccccc3)c(=O)n2C)c1` gave 697 NFkB inh -13.0, UPR XBP1 act -3.7, Jurkat NFkB inh -2.2, CHOP UPR activ 298.9* and CHOP UPR conf 459.5*.
For COc1ccc(NC(=O)C(CC(=O)O)Cc2ccc(Cl)cc2)cc1 (centres undefined) the results were 697 NFkB inh -6.5, UPR XBP1 act -3.4, Jurkat NFkB inh -5.0 and CHOP UPR activ -0.4.
CC(C)(C)c1ccc(S(=O)(=O)N2CCN(c3ncccn3)CC2)cc1 was read as 697 NFkB inh -27.5, UPR XBP1 act -1.4, Jurkat NFkB inh -24.4, CHOP UPR activ -0.5 and CHOP inh 4.3.
`O=c1ccc2cc(S(=O)(=O)N3CCN(c4ccc(Cl)cc4)CC3)ccc2o1` gave 697 NFkB inh 1.8, UPR XBP1 act -5.8, Jurkat NFkB inh 10.4 and CHOP UPR activ -2.1.
For CC(C)[C@H](NC(=O)OC(C)(C)C)c1nnc(S(=O)(=O)Cc2c(F)cccc2Cl)o1 the results were 697 NFkB inh -24.2, UPR XBP1 act -4.6, Jurkat NFkB inh -8.1, CHOP UPR activ 133.9* and CHOP UPR conf 95.0*.
For Cc1sc2ncn(CC(=O)NCCCN3CC(C)CC(C)C3)c(=O)c2c1S(=O)(=O)N1CC(C)CC(C)C1 (centres undefined) the results were 697 NFkB inh -1.4, UPR XBP1 act 1.1, Jurkat NFkB inh 40.3 and CHOP UPR activ 1.7.
COc1ccc(-n2nc3c(c2NC(=O)CCl)CSC3)cc1 was read as 697 NFkB inh -13.6, UPR XBP1 act -5.5, Jurkat NFkB inh 7.0, CHOP UPR activ 49.4* and CHOP UPR conf 3.7.
O=C1C(=O)c2c(C(=O)c3ccccc3)coc2-c2ccccc21 was read as 697 NFkB inh 14.4, UPR XBP1 act 23.3, Jurkat NFkB inh -5.8, CHOP UPR activ 47.7*, CHOP inh 52.5 and CHOP UPR conf 29.6.
For C[C@@H]1COC(=O)[C@H](Cc2ccc(F)cc2)CC/C=C/C[C@@H](CC(=O)N[C@@H](CO)Cc2ccccc2)C(=O)N1 the results were 697 NFkB inh 17.4, UPR XBP1 act -2.0, Jurkat NFkB inh 7.7 and CHOP UPR activ 2.5.
`COc1ccc(OC)c(N=Cc2c(O)c3ccccc3oc2=O)c1` gave 697 NFkB inh 2.7, UPR XBP1 act 219.5*, Jurkat NFkB inh -9.4, CHOP UPR activ 133.9* and CHOP UPR conf 113.6*.
For Cc1ccc(NC(=O)Cn2ncc(Cl)c(Cl)c2=O)cc1S(=O)(=O)N1CCCCC1 the results were 697 NFkB inh -31.5, UPR XBP1 act -7.8, Jurkat NFkB inh 8.4, CHOP UPR activ 88.2* and CHOP UPR conf 57.3*.
Screening O=C(CCl)Nc1cc(S(=O)(=O)N2CCCCCC2)ccc1Cl returned 697 NFkB inh 5.4, UPR XBP1 act -1.6, Jurkat NFkB inh 23.2, CHOP UPR activ 82.7*, CHOP inh 77.9* and CHOP UPR conf 70.3*.
For COc1ccc(/C=N/NC(=O)c2ccc(COc3ccccc3Cl)o2)cc1 the results were 697 NFkB inh 29.1, UPR XBP1 act 0.3, Jurkat NFkB inh -11.5, CHOP UPR activ 1.6 and CHOP inh 44.0.
Screening COC(=O)c1cc(=O)n(Cc2ccco2)c(=Nc2ccc(F)c(Cl)c2)s1 returned 697 NFkB inh 13.2, UPR XBP1 act 6.6, Jurkat NFkB inh 3.1, CHOP UPR activ 54.6*, CHOP inh 29.1 and CHOP UPR conf 54.0*.
For COc1ccc(CCNC(=O)c2cc3c(=O)n4cccc(C)c4nc3n(Cc3ccco3)c2=N)cc1OC the results were 697 NFkB inh -123.7, UPR XBP1 act 0.9, Jurkat NFkB inh 37.9, CHOP UPR activ 244.6* and CHOP UPR conf 1.4.
COc1ccccc1CNC(=O)CS(=O)(=O)c1ccc(C)cc1 was read as 697 NFkB inh -11.7, UPR XBP1 act -0.6, Jurkat NFkB inh 0.1 and CHOP UPR activ 1.2.
